In PMC8572679 (Journal of Pharmaceutical Analysis, 2020):

Columns and labels:
[1] = Pharmacokinetics of BBR, M1 and M2 in vivo after single oral administration; settings: ICR mice; for AUC(0-t) / AUC(0-inf) / Cmax / MRT last / MRT inf / half-life: ICR, mouse, plasma, po, 200 mg/kg, two-compartment model, mean ± SD; for AUC(0-t): AUC(0–24 h); for AUC(0-t) / AUC(0-inf) / Cmax / MRT last / MRT inf: BBR in plasma; for MRT last: MRT(0–24 h); for MRT inf: MRT(0−∞); for half-life: t1/2, BBR in plasma; for level in plasma (below the lower limit of quantitation): any of the time points
In short: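 Male ICR mice, fasted 12 h, got a single oral dose of BBR 200 mg/kg + voriconazole 30 mg/kg, with food allowed after 3 h. Retrobulbar blood was drawn into heparinised tubes at 0.17–24 h (11 times) and stored at −20 °C. 100 μL plasma was precipitated with 300 μL methanol containing internal standard. BBR, M1 and M2 were measured by LC-MS/MS, with a curve of 1–1000 ng/mL and a lower limit of quantitation of 1 ng/mL.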

[2] = test system: gut microbiota; assay: 16S rRNA analysis of the feces of ICR mice after oral administration; assay type: in vivo
[3] = test system: CYP51; assay: Activity of CYP51 in four standard bacterial strains; assay type: cell-based, E. faecalis, S. epidermidis, E. cloacae, and E. faecium
In short: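 The four strains were resuscitated, plate-counted and diluted to equal density. 100 μL culture went into 0.9 mL sterile anaerobic medium, N₂-flushed, sealed and held at 37 °C. Groups were methanol control, 10 μL of 50 mg/mL BBR, or BBR plus 3.5 μg/mL voriconazole. After 48 and 72 h, cells were sonicated and CYP51 activity was measured by sterol 14α-demethylase ELISA kit.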

[4] = cited from earlier work
[5] = target: CYP51 enzyme lysate (Saccharomyces cerevisiae, UniProt P10614); assay: Enzymatic reaction in recombinant CYP51 enzyme lysate; assay type: biochemical, Saccharomyces cerevisiae S288C; settings: NADPH 0.5 mM, 0-4 h
Sequence of CYP51 enzyme lysate (P10614 2-530): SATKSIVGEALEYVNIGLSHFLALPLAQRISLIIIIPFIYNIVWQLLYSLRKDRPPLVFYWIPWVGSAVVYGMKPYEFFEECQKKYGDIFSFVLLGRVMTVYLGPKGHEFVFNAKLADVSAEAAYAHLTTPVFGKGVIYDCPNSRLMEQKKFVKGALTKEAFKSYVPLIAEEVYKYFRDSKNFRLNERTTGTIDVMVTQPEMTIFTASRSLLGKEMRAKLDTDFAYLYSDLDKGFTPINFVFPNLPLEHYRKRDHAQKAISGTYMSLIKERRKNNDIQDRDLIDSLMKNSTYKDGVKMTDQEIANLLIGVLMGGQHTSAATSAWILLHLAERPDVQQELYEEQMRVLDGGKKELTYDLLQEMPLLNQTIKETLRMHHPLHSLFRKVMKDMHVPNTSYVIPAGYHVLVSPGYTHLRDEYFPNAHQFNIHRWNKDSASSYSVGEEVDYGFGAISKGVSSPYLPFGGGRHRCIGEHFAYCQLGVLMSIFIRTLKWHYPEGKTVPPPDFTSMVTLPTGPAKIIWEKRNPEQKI

[6] = test system: mice gut microbiota; assay: Metabolism of BBR by the mice gut microbiota in vitro; assay type: in vitro ADME; settings: BBR 50 mg/mL + voriconazole 3.5 μg/mL vs BBR group
In short: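 Mouse colon contents were homogenised anaerobically, 1 g in 20 mL autoclaved anaerobic medium, and preincubated 60 min at 37 °C under N₂. 1 mL culture received 10 μL methanol solution (BBR 50 mg/mL + voriconazole 3.5 μg/mL, BBR alone, or methanol control), was sealed and incubated at 37 °C for 12–72 h. It was quenched with methanol, centrifuged, diluted 50-fold and precipitated with methanol plus internal standard. BBR, M1 and M2 were measured by LC-MS/MS (ESI+), curve 1–1000 ng/mL.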

[7] = test system: mouse intestinal microsomes; assay: Metabolism of BBR in mouse intestinal microsomes in vitro; assay type: in vitro ADME; settings: BBR 50 mg/mL + voriconazole 3.5 μg/mL
[8] = test system: E. faecalis, S. epidermidis, E. cloacae, and E. faecium; assay: Metabolism of BBR in the four standard bacterial strains; assay type: in vitro ADME; settings: BBR 50 mg/mL + voriconazole 3.5 μg/mL, 72 h
In short: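 Plate-counted strains, equalised in density, were put in anaerobic medium (100 μL culture + 0.9 mL), N₂-flushed, sealed and preincubated 1 h at 37 °C. Each got 10 μL BBR (50 mg/mL solution) ± voriconazole (3.5 μg/mL solution) or methanol control and was incubated 48 and 72 h. It was quenched with 1 mL methanol containing internal standard and centrifuged. BBR, M1 and M2 were measured by LC-MS/MS (curve 1–1000 ng/mL) and % BBR metabolism calculated.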

[9] = oral BBR 200 mg/kg + voriconazole 30 mg/kg
[10] = feces 24 h after oral BBR, vs control group, P < 0.05

COc1ccc2cc3[n+](cc2c1OC)CCc1cc2c(cc1-3)OCO2 [BBR, Berberine]
AUC(0-t) [1, 9]: 299 ± 56.4 ng·h/mL | AUC(0-t) ([1]; oral BBR 200 mg/kg): 272 ± 68.4 ng·h/mL | AUC(0-inf) [1, 9]: 388 ± 103 ng·h/mL | AUC(0-inf) ([1]; oral BBR 200 mg/kg): 334 ± 79.3 ng·h/mL | Cmax [1, 9]: 64.5 ± 20.1 ng/mL | Cmax ([1]; oral BBR 200 mg/kg): 44.3 ± 10.4 ng/mL | MRT last [1, 9]: 6.5 ± 1.4 h | MRT last ([1]; oral BBR 200 mg/kg): 7.39 ± 1.71 h | MRT inf [1, 9]: 10.4 ± 2.32 h | MRT inf ([1]; oral BBR 200 mg/kg): 12.7 ± 5.85 h | half-life [1, 9]: 9.91 ± 5.26 h | half-life ([1]; oral BBR 200 mg/kg): 8.44 ± 5.55 h | abundance of Porphyromonadaceae (family level) ([2]; after oral BBR, vs control group, P < 0.05 (Fig. S2)): significant increase | abundance of the genus Parabacteroides [2, 10]: significant increase | abundances of five genera (Tyzzerella 3, Rikenellaceae RC9 gut group, Roseburia, Tyzzerella, Ruminococcus 1) [2, 10]: significant decrease | activity of CYP51 compared with that in the strains alone ([3]; four strains incubated with 50 mg/mL BBR for 72 h): not significantly different | share of BBR that could enter the blood (absorption rate) [4]: less than 10% | production ratios of M1 and M2 ([5]; BBR 10 μg/mL, CYP51 enzyme lysate compared with the control): significantly increased

CC(C)=CCC[C@@H](C)[C@H]1CC[C@@]2(C)C3=C(CC[C@]12C)[C@@]1(C)CC[C@H](O)C(C)(C)[C@@H]1CC3 [Lanosterol]
production ratio of demethylated metabolite FF-MAS ([5]; lanosterol 10 μg/mL, CYP51 enzyme lysate): increased significantly

COc1c(O)ccc2cc3[n+](cc12)CCc1cc2c(cc1-3)OCO2 [M1, Thalifendine]
level in plasma (below the lower limit of quantitation) [1, 9]: < 1 ng/mL

COc1ccc2cc3[n+](cc2c1O)CCc1cc2c(cc1-3)OCO2 [M2, Berberrubine]
level in plasma (below the lower limit of quantitation) [1, 9]: < 1 ng/mL

C[C@@H](c1ncncc1F)[C@](O)(Cn1cncn1)c1ccc(F)cc1F [voriconazole]
percentage of residual BBR after the addition of voriconazole [6]: significantly increased | production of M1 after the addition of voriconazole [6]: significantly decreased | production of M2 after the addition of voriconazole [6]: significantly decreased | abundances of Parabacteroides, Tyzzerella 3, Rikenellaceae RC9 gut group, Roseburia, Tyzzerella, Ruminococcus 1 and Porphyromonadaceae after the addition of voriconazole ([2]; oral BBR 200 mg/kg + voriconazole 30 mg/kg vs BBR 200 mg/kg (Fig. S3)): did not change significantly | decrease of production of M1 after adding voriconazole ([7]; 30 min): 21% | decrease of production of M2 after adding voriconazole ([7]; 30 min): 28% | decrease of production of M1 after adding voriconazole ([7]; 60 min): 25% | decrease of production of M2 after adding voriconazole ([7]; 60 min): 26% | decrease of production of M1 after adding voriconazole ([7]; 120 min): 20% | decrease of production of M2 after adding voriconazole ([7]; 120 min): 30% | CYP51 activity after the addition of voriconazole ([3]; four strains, BBR 50 mg/mL + voriconazole 3.5 μg/mL, 72 h): reduced | level of M2 produced by each strain after the addition of voriconazole [8]: below the lower limit of quantitation | level of M1 produced by each strain after the addition of voriconazole ([8]; vs BBR group): significantly reduced
